Assay results as given in ChEMBL document CHEMBL3098075, “Lipoic acid analogs with enhanced pharmacological activity” (2014).
Residues, ends and D or L forms follow the SMILES beside them.

Test system: Rattus norvegicus
Assay: Cardioprotective activity in Sprague-Dawley rat model of myocardial ischemia-reperfusion injury assessed as reduction in MI/AR ratio at 1 to 10 mg/kg, iv bolus administered 15 mins prior to 30 mins LCX ligation by TTC staining-based fluorescence microscopy relative to placebo control
Assay type: functional, Myocardium
Design: scale not given: the % may be the effect or the level left
Conditions: dose mg/kg 1-10
Method in brief: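 Anaesthetised animals underwent thoracotomy and pericardotomy, then LCX coronary ligation for 30 min followed by reperfusion. Agent was given in isotonic saline (pH-neutralised with NaOH, 285 mOsm), 1 mL/kg, before ligation. Fluorescent microspheres injected into the LV cavity during ischemia marked the area at risk. Hearts were excised after 24 h and cut into five 2 mm slices stained with 1% TTC. The MI/AR ratio was compared with placebo by Student's t-test.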

Molecule	Activity
NC(=O)CC[C@H](NC(=O)CCCC[C@@H]1CCSS1)C(=O)NCC(=O)O	17%
O=C(O)CNC(=O)[C@H](CC(=O)O)NC(=O)CCCC[C@@H]1CCSS1	28%
C[C@H](NC(=O)[C@H](Cc1ccc(O)cc1)NC(=O)CCCC[C@@H]1CCSS1)C(=O)O	31%
O=C(O)CC[C@H](NC(=O)CCCC[C@@H]1CCSS1)C(=O)NCCS(=O)(=O)O	33%
C[C@H](NC(=O)CCCC[C@@H]1CCSS1)C(=O)N[C@@H](CCC(=O)O)C(=O)O	24%
O=C(CCCC[C@@H]1CCSS1)N[C@@H](Cc1ccc(C(=O)O)cc1)C(=O)O	26%
O=C(CCCC[C@@H]1CCSS1)N[C@@H](Cc1ccc(O)cc1)C(=O)O	29%
O=C(CCCC[C@@H]1CCSS1)NC(CF)C(=O)O (some centres undefined)	10%
O=C(O)CC[C@H](NC(=O)CCCC[C@@H]1CCSS1)C(=O)O	33%
O=C(CCCC[C@@H]1CCSS1)N[C@@H](CS(=O)(=O)O)C(=O)O	30%
O=C(O)CN(CC(=O)O)C(=O)CCCC[C@@H]1CCSS1	21%
O=C(O)CCNC(=O)CCCC[C@@H]1CCSS1	39%
O=C(CCCC[C@@H]1CCSS1)NCCS(=O)(=O)O	45%
O=C(CCCC[C@@H]1CCSS1)NCCOS(=O)(=O)O	30%
O=C(CCCC[C@@H]1CCSS1)NCCP(=O)(O)O	53%
O=C(CCCC[C@@H]1CCSS1)NCCOP(=O)(O)O	47%
O=C(CCCC[C@@H]1CCSS1)Nc1ccc(C(=O)O)cc1	22%
O=C(CCCC[C@@H]1CCSS1)Nc1cccc(S(=O)(=O)O)c1	33%
O=C(CCCC[C@@H]1CCSS1)Nc1ccc(S(=O)(=O)O)cc1	44%
CC(=O)N[C@@H](CCC(=O)O)C(=O)N[C@@H](C)C(=O)N[C@@H](CCC(=O)O)C(=O)N[C@@H](C)C(=O)O (Ac-EAEA-OH)	23%
CC(=O)N[C@@H](CCC(=O)O)C(=O)N[C@@H](C)C(=O)O (Ac-Glu-Ala-OH)	23%
C[C@H](NC(=O)[C@H](CCC(=O)O)NC(=O)CCCC[C@@H]1CCSS1)C(=O)O [CMX-2043]	31%
O=C(O)CCCC[C@@H]1CCSS1 [THIOCTIC ACID]	19%
Ac-EAEAEGA-OH	17%
